Calls of active or inactive are those of the source. No cut-off for these calls is given here.
What was measured:
Assay type in all cases: functional, cell-based
[1] = system: AGS; assay: Cytotoxicity against human AGS cells by MTS colorimetric assay
In short: (§1)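 Cells grown in DMEM with 10% fetal calf serum and seeded 24 h before treatment. Viability read by MTS colorimetric assay after 72 h compound exposure. IC50 taken as mean concentration giving 50% growth inhibition from replicate values.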

[2] = system: DLD-1; assay: Cytotoxicity against human DLD1 cells by MTS colorimetric assay; in short: as §1
[3] = (§2) Cytotoxicity against human HA59T cells by MTS colorimetric assay; in short: as §1
[4] = system: HepG2; assay: Cytotoxicity against human HepG2 cells by MTS colorimetric assay; in short: as §1
[5] = system: HA59T; assay: as §2; in short: as §1
[6] = system: AGS; assay: Cytotoxicity against human AGS cells upto 30 uM by MTS colorimetric assay
In short: (§3)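 Cells grown in DMEM with 10% fetal calf serum, seeded and cultured 24 h, then exposed to test compounds for 72 h. Viability read by MTS colorimetric assay.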

[7] = system: DLD-1; assay: Cytotoxicity against human DLD1 cells upto 30 by MTS colorimetric assay; in short: as §3
[8] = system: HA59T; assay: Cytotoxicity against human HA59T cells upto 30 by MTS colorimetric assay; in short: as §3
[9] = system: HepG2; assay: Cytotoxicity against human HepG2 cells upto 30 by MTS colorimetric assay; in short: as §3

Compound | IC50 [1] [µM] | IC50 [2] [µM] | IC50 [3] [µM] | IC50 [4] [µM] | Activity [6] | Activity [7] | Activity [8] | Activity [9] | further results
COc1ccc2c(c1O)-c1nccc(C)c1C2=O | > 30 | > 30 | 21.7 | > 30 | – | – | – | – | –
c1ccc2c(c1)C[C@H]1NCCc3cc4c(c-2c31)OCO4 [ANONAINE] | 8.6 | 28.9 | 16.4 | 20.8 | – | – | – | – | –
CC1=CCC[C@@H]2[C@@](C)(CCC3=CC(=O)O[C@@H]3O)[C@H](C)CC[C@@]12C | 26.9 | > 30 | 23.6 | > 30 | – | – | – | – | –
C[C@@H]1CC[C@@]2(O)[C@H](CC[C@H](O)C2(C)C)[C@@]1(C)CCC1=CC(=O)O[C@@H]1O | – | – | – | – | – | – | – | – | Activity [1]: inactive; Activity [2]: inactive; Activity [5]: inactive; Activity [4]: inactive
COc1cc2c(cc1O)[C@@H]1Cc3ccc(O)c(OC)c3CN1CC2 | – | – | – | – | inactive | inactive | inactive | inactive | –
COc1cc2c(cc1O)C[C@@H]1NCCc3cc(O)c(OC)c-2c31 | – | – | – | – | inactive | inactive | inactive | inactive | –
